Activity calls are given as the source filed them. The calls are words filed in the database; no cut-off is given here.
Experiments:
Plasmodium falciparum [1] = test: Inhibition of Plasmodium falciparum Pfnek1 at 50 uM
Method in brief: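 Kinase reaction in 20 mM Tris/HCl pH 7.5 with 20 mM MgCl2, 2 mM MnCl2, 0.25 µCi [γ-33P]ATP and 5 µg myelin basic protein as substrate. Compounds were tested at 50, 5 and 1 µM with equal DMSO in all reactions. Reactions were stopped in Laemmli buffer and run on SDS gel. Gels were Coomassie-stained, dried, autoradiographed and quantified by phosphorimaging as % remaining activity.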

Plasmodium falciparum [2] = test: Inhibition of Plasmodium falciparum Pfnek1 at 1 uM
Method in brief: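 Compounds were tested at 50, 5 and 1 µM with equal DMSO in all reactions. Reactions were stopped with Laemmli buffer and run on SDS-PAGE. Remaining activity (%) was quantified by autoradiography and phosphorimaging; no IC50 was determined.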

[3] = Selectivity index ratio of IC50 for human MCF7 cells to IC50 for chloroquine-sensitive Plasmodium falciparum F32; assay type: functional
Method in brief: (§1)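 The ratio compares the MCF-7 IC50 with the parasite IC50. MCF-7 cells were grown in DMEM with 2 mM L-glutamine and 10% FCS at 37 °C, 5% CO2, and used in exponential growth. They were seeded at 200 000 cells/mL; after 24 h, compounds were added at 0.01–100 µg/mL. Viability was read by [3H]hypoxanthine incorporation and IC50 taken graphically from the curves. Parasite IC50s came from the [3H]hypoxanthine incorporation assay on synchronized cultures.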

Plasmodium falciparum [4] = test: Antiplasmodial activity against chloroquine-resistant Plasmodium falciparum FcM29 by [3H]hypoxanthine uptake; assay type: functional, organism-based
Method in brief: (§2)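 Parasites kept in continuous culture per Trager and Jensen (modified) and synchronized every 48 h by 5% D-sorbitol lysis. Growth was read as [3H]hypoxanthine incorporation by the modified Desjardins method.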

Plasmodium falciparum [5] = test: Antiplasmodial activity against chloroquine-resistant Plasmodium falciparum FcB1 by [3H]hypoxanthine uptake; assay type: functional, organism-based; method in brief: as §2
Plasmodium falciparum [6] = test: Antiplasmodial activity against chloroquine-sensitive Plasmodium falciparum F32 by [3H]hypoxanthine uptake; assay type: functional, organism-based; method in brief: as §2
MCF7 = test: Cytotoxicity against human MCF7 cells assessed as [3H]hypoxanthine incorporation; assay type: cell-based
Method in brief: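 MCF-7 cells were grown in DMEM with 2 mM L-glutamine and 10% FCS at 37 °C, 5% CO2. Exponential-phase cells were trypsinized and seeded at 200 000 cells/mL. After 24 h, the medium was replaced with fresh medium containing compound at 0.01–100 µg/mL. Viability was read by [3H]hypoxanthine incorporation, and IC50 was taken graphically from dose-response curves.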

[7] = Selectivity index ratio of IC50 for human MCF7 cells to IC50 for chloroquine-resistant Plasmodium falciparum FcM29; assay type: functional; method in brief: as §1
[8] = Selectivity index ratio of IC50 for human MCF7 cells to IC50 for chloroquine-resistant Plasmodium falciparum FcB1; assay type: functional; method in brief: as §1
[9] = system: Plasmodium vinckei petteri; test: Antiplasmodial activity as reduced parasitaemia at day 5 in Plasmodium vinckei petteri infected CD mice (Mus musculus) at 5 mg/kg/day intraperitoneal dose; assay type: functional; settings: ip, 120 h
Method in brief: (§3)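 Four-day suppressive test in female CD mice (20 ± 2 g), each infected on day 0 with 10^6 P. vinckei petteri-parasitized erythrocytes in RPMI. Groups of five received ip doses on days 0–3. Controls got RPMI alone. Parasitaemia was counted on Giemsa-stained tail-blood smears (≥5000 erythrocytes). % inhibition = (control − treated)/control × 100.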

[10] = Toxicity in Plasmodium vinckei petteri infected CD mice (Mus musculus) assessed as mortality at 5 mg/kg/day, intraperitoneally measured on day 1; assay type: organism-based; parameters: route intraperitoneal; settings: in vivo, ip, read-out: INH
Method in brief: (§4)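 4-day suppressive test in female CD mice (20 ± 2 g) infected on day 0 with 10^6 parasitized red cells in RPMI. Groups of five were dosed intraperitoneally on days 0–3 at 5 or 20 mg/kg; reference dosing was 1 or 10 mg/kg, with RPMI-alone controls. Parasitaemia was counted on day-4 Giemsa tail-blood smears. Survival was followed for three additional weeks.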

[11] = Toxicity in Plasmodium vinckei petteri infected CD mice (Mus musculus) assessed as mortality at 5 mg/kg/day, […] measured on day 5; assay type: organism-based; settings: in vivo, read-out: INH
[12] = Toxicity in Plasmodium vinckei petteri infected CD mice (Mus musculus) assessed as mortality at 5 mg/kg/day, intraperitoneally measured on day 15; assay type: organism-based; parameters: route intraperitoneal; settings: in vivo, ip, read-out: INH; method in brief: as §4
[13] = Toxicity in Plasmodium vinckei petteri infected CD mice (Mus musculus) assessed as mortality at 20 mg/kg/day, intraperitoneally measured on day 1; assay type: organism-based; parameters: route intraperitoneal; settings: in vivo, ip, read-out: INH; method in brief: as §4
[14] = Toxicity in Plasmodium vinckei petteri infected CD mice (Mus musculus) assessed as mortality at 20 mg/kg/day, intraperitoneally measured on day 5; assay type: organism-based; parameters: route intraperitoneal; settings: in vivo, ip, read-out: INH; method in brief: as §4
[15] = Toxicity in Plasmodium vinckei petteri infected CD mice (Mus musculus) assessed as mortality at 20 mg/kg/day, intraperitoneally measured on day 15; assay type: organism-based; parameters: route intraperitoneal; settings: in vivo, ip, read-out: INH; method in brief: as §4
[16] = system: Plasmodium vinckei petteri; test: Antiplasmodial activity as reduced parasitaemia at day 5 in Plasmodium vinckei petteri infected CD mice (Mus musculus) at 20 mg/kg/day intraperitoneal dose; assay type: functional; settings: ip, 120 h; method in brief: as §3
[17] = system: Plasmodium vinckei petteri; test: Antiplasmodial activity as reduced parasitaemia at day 5 in Plasmodium vinckei petteri infected CD mice (Mus musculus) at 10 mg/kg/day intraperitoneal dose; assay type: functional; settings: ip, 120 h; method in brief: as §3
[18] = Toxicity in Plasmodium vinckei petteri infected CD mice (Mus musculus) assessed as mortality at 10 mg/kg/day, intraperitoneally measured on day 1; assay type: organism-based; parameters: route intraperitoneal; settings: in vivo, ip, read-out: INH; method in brief: as §4
[19] = Toxicity in Plasmodium vinckei petteri infected CD mice (Mus musculus) assessed as mortality at 10 mg/kg/day, intraperitoneally measured on day 5; assay type: organism-based; parameters: route intraperitoneal; settings: in vivo, ip, read-out: INH; method in brief: as §4
[20] = Toxicity in Plasmodium vinckei petteri infected CD mice (Mus musculus) assessed as mortality at 10 mg/kg/day, intraperitoneally measured on day 15; assay type: organism-based; parameters: route intraperitoneal; settings: in vivo, ip, read-out: INH; method in brief: as §4
[21] = system: Plasmodium vinckei petteri; test: Antiplasmodial activity as reduced parasitaemia at day 5 in Plasmodium vinckei petteri infected CD mice (Mus musculus) at 1 mg/kg/day intraperitoneal dose; assay type: functional; settings: ip, 120 h; method in brief: as §3
[22] = Toxicity in Plasmodium vinckei petteri infected CD mice (Mus musculus) assessed as mortality at 1 mg/kg/day, intraperitoneally measured on day 1; assay type: organism-based; parameters: route intraperitoneal; settings: in vivo, ip, read-out: INH; method in brief: as §4
[23] = Toxicity in Plasmodium vinckei petteri infected CD mice (Mus musculus) assessed as mortality at 1 mg/kg/day, intraperitoneally measured on day 5; assay type: organism-based; parameters: route intraperitoneal; settings: in vivo, ip, read-out: INH; method in brief: as §4
[24] = Toxicity in Plasmodium vinckei petteri infected CD mice (Mus musculus) assessed as mortality at 1 mg/kg/day, intraperitoneally measured on day 15; assay type: organism-based; parameters: route intraperitoneal; settings: in vivo, ip, read-out: INH; method in brief: as §4

C[C@@]12CCC[C@]3(C)c4cc5c(O)ccc(O)c5cc4C(=O)[C@](O)(OC1)[C@H]23 [ALISIAQUINOL]
Activity (Plasmodium falciparum [1]): Active
inhibition (Plasmodium falciparum [2]): 49%
Ratio IC50 [3]: <1
IC50 (Plasmodium falciparum [4]): 7.9 µM
IC50 (Plasmodium falciparum [5]): 6.4 µM
IC50 (Plasmodium falciparum [6]): 9.9 µM
IC50 (MCF7): 1.7 µM

C[C@@]12CCC[C@]3(C)c4cc5c(cc4C(=O)[C@](O)(OC1)[C@H]23)C(=O)C=CC5=O [ALISIAQUINONE A]
Activity (Plasmodium falciparum [1]): Active
inhibition (Plasmodium falciparum [2]): 41%
Ratio IC50 [3]: 4
IC50 (Plasmodium falciparum [4]): 8.5 µM
Ratio IC50 [7]: 4
IC50 (Plasmodium falciparum [5]): 7.4 µM
Ratio IC50 [8]: 5
IC50 (Plasmodium falciparum [6]): 9.1 µM
IC50 (MCF7): 36 µM
inhibition in vivo at 5 mg/kg/day [9]: 63%
mortality [10]: 0%
mortality [11]: 0%
mortality [12]: 40%
mortality [13]: 100%
mortality [14]: 100%
mortality [15]: 100%

COC1=CC(=O)c2cc3c(cc2C1=O)C(=O)[C@]1(O)OC[C@@]2(C)CCC[C@@]3(C)[C@@H]21 [ALISIAQUINONE B]
Ratio IC50 [3]: <1
IC50 (Plasmodium falciparum [4]): 2.6 µM
IC50 (Plasmodium falciparum [5]): 8.4 µM
IC50 (Plasmodium falciparum [6]): 7.1 µM
IC50 (MCF7): 0.8 µM

C[C@@]12CCC[C@]3(C)c4cc5c(cc4C(=O)[C@](O)(OC1)[C@H]23)C(=O)C1=C(NCCS1(=O)=O)C5=O [ALISIAQUINONE C]
Activity (Plasmodium falciparum [2]): inactive
Ratio IC50 [3]: 270
IC50 (Plasmodium falciparum [4]): 0.08 µM
Ratio IC50 [7]: 500
IC50 (Plasmodium falciparum [5]): 0.21 µM
Ratio IC50 [8]: 200
IC50 (Plasmodium falciparum [6]): 0.15 µM
IC50 (MCF7): 41 µM
inhibition in vivo at 5 mg/kg/day [9]: 36%
mortality [10]: 0%
mortality [11]: 0%
mortality [12]: 60%
inhibition in vivo at 20 mg/kg/day [16]: 42%
mortality [13]: 60%
mortality [14]: 80%
mortality [15]: 100%

CCN(CC)CCCC(C)Nc1ccnc2cc(Cl)ccc12 (stereo not drawn) [CHLOROQUINE]
inhibition in vivo at 10 mg/kg/day [17]: 100%
mortality [18]: 0%
mortality [19]: 0%
mortality [20]: 0%
IC50 (MCF7): 12 µM
inhibition in vivo at 1 mg/kg/day [21]: 0%
mortality [22]: 0%
mortality [23]: 0%
mortality [24]: 100%
